ChEMBL document CHEMBL1140162, “3-amino-7-phthalazinylbenzoisoxazoles as a novel class of potent, selective, and orally available inhibitors of p38alpha mitogen-activated protein kinase” (J Med Chem, 2008)
pIC50, pKi: −log10 of the molar value.

Experiments:
[1] = target: T1, Mitogen-activated protein kinase 14 (Homo sapiens, UniProt Q16539); test: Inhibition of human recombinant GST-tagged p38alphaMAPK-induced ATF2 phosphorylation
[2] = target: Cytochrome P450 3A4 (Homo sapiens, UniProt P08684); test: Inhibition of CYP3A4 in human liver microsomes; format: ADME, Microsome
[3] = test system: Blood; test: Inhibition of TNF-induced IL8 production in human whole blood; format: functional, tissue-based
[4] = target: Cytochrome P450 2D6 (Homo sapiens, UniProt P10635); test: Inhibition of CYP2D6; format: ADME
[5] = test system: THP-1; test: Inhibition of LPS-induced TNFalpha production in human THP1 cells after 3 hrs; format: functional, cell-based; conditions: THP-1, 3 h
[6] = target: T2, Platelet-derived growth factor receptor beta (Homo sapiens, UniProt P09619); test: Inhibition of PDGFRbeta at 1 uM relative to control
[7] = target: T1, Mitogen-activated protein kinase 14; test: Inhibition of p38alpha at 1 uM relative to control
[8] = target: T3, Mitogen-activated protein kinase 11 (Homo sapiens, UniProt Q15759); test: Inhibition of p38beta at 1 uM relative to control
[9] = Tmax in Sprague-Dawley rat at 10 mg/kg, po; format: ADME, organism-based; parameters: dose 10 mg/kg, route oral; conditions: in vivo
Procedure, shortened: (§1)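 Sprague-Dawley rats dosed orally at 10 mg/kg as a solution in 1% Tween-80 in OralPlus (pH 2.2); bioavailability derived against 2 mg/kg iv dosing.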

[10] = target: T2, Platelet-derived growth factor receptor beta; test: Inhibition of PDGFRbeta
[11] = test system: Rattus norvegicus; test: Cmax in Sprague-Dawley rat at 10 mg/kg, po; format: ADME, organism-based; parameters: dose 10 mg/kg, route oral; conditions: in vivo; procedure, shortened: as §1
[12] = Elimination half life in Sprague-Dawley rat at 2 mg/kg, iv; format: ADME, organism-based; parameters: dose 2 mg/kg, route intravenous; conditions: in vivo
Procedure, shortened: (§2)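 Sprague-Dawley rats given 2 mg/kg intravenously; clearance, volume of distribution and elimination half-life derived from plasma profile.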

[13] = Volume of distribution in Sprague-Dawley rat at 2 mg/kg, iv; format: ADME, organism-based; parameters: dose 2 mg/kg, route intravenous; conditions: in vivo; procedure, shortened: as §2
[14] = target: T3, Mitogen-activated protein kinase 11; test: Inhibition of human recombinant GST-tagged p38beta-induced ATF2 phosphorylation
[15] = Concentration of drug level in po dosed collagen-induced arthritis Lewis rat model after 24hrs; format: ADME, organism-based; conditions: in vivo, read-out: Drug uptake
Procedure, shortened: (§3)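 Lewis rats immunized intradermally with porcine type II collagen in incomplete Freund's adjuvant; dosing oral, once daily for 7 days from disease onset (days 10-12), vehicle 1% Tween-80 in Oraplus pH 2.2, doses 0.03-3.0 mg/kg. Paw diameter measured daily days 0-7; area under swelling curve used for percent inhibition versus vehicle; n = 8 rats/group. Exposure values interpolated.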

[16] = target: T4, Nuclear receptor subfamily 1 group I member 2 (Homo sapiens, UniProt O75469); test: Activation of human PXR
T4 sequence (O75469 whole entry): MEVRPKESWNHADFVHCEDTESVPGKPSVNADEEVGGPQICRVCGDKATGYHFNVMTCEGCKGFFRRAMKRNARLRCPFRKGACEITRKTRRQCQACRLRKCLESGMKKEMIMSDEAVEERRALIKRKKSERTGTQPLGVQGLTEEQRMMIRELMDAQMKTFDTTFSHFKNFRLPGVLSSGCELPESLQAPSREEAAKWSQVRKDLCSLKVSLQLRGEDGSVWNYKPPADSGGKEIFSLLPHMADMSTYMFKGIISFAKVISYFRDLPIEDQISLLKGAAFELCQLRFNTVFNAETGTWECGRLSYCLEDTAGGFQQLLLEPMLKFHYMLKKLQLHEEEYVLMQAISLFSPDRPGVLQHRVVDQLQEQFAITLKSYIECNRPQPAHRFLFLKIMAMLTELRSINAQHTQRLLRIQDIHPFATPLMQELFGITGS

[17] = Protein binding in human plasma; format: ADME, cell-free; conditions: read-out: PPB (converted)
Procedure, shortened: (§4)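 Plasma protein binding in rat or human plasma measured by ultrafiltration.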

[18] = test system: Liver microsomes; test: Metabolic stability in Sprague-Dawley rat liver microsomes assessed per mg of protein by LCMS in presence of NADPH; format: ADME, Microsome
Procedure, shortened: (§5)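 Test article 1 µM incubated with rat or human liver microsomes (0.1 mg/mL) in 66.67 mM potassium phosphate pH 7.4; NADPH 1 mM started reaction, blank without NADPH; stopped at 10 min with acetonitrile/0.05% formic acid; remaining parent quantified by LCMS; triplicates.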

[19] = Protein binding in Sprague-Dawley rat plasma; format: ADME, cell-free; conditions: read-out: PPB (converted); procedure, shortened: as §4
[20] = test system: Rattus norvegicus; test: Oral bioavailability in Sprague-Dawley rat at 10 mg/kg; format: ADME, organism-based; conditions: in vivo; procedure, shortened: as §1
[21] = test system: Rattus norvegicus; test: Cmax in po dosed collagen-induced arthritis Lewis rat model; format: ADME, organism-based; parameters: route oral; conditions: in vivo; procedure, shortened: as §3
[22] = test system: Rattus norvegicus; test: AUC (0 to 24 hrs) in po dosed collagen-induced arthritis Lewis rat model; format: ADME, organism-based; parameters: time < 24 hr, route oral; conditions: in vivo; procedure, shortened: as §3
[23] = test system: Liver microsomes; test: Metabolic stability in human liver microsomes assessed per mg of protein by LCMS in presence of NADPH; format: ADME, Microsome; procedure, shortened: as §5
[24] = test system: Rattus norvegicus; test: Antiinflammatory effect in po dosed collagen-induced arthritis Lewis rat model assessed as inhibition of paw swelling administered once a day for 7 days; format: functional; procedure, shortened: as §3
[25] = target: Voltage-gated inwardly rectifying potassium channel KCNH2 (Homo sapiens, UniProt Q12809); test: Inhibition of human ERG by manual electrophysiology
[26] = target: T5, Mast/stem cell growth factor receptor Kit (Homo sapiens, UniProt P10721); test: Inhibition of c-KIT
[27] = target: T5, Mast/stem cell growth factor receptor Kit; test: Inhibition of c-KIT at 1 uM relative to control

Sequence of Cytochrome P450 2D6 (P10635 whole entry): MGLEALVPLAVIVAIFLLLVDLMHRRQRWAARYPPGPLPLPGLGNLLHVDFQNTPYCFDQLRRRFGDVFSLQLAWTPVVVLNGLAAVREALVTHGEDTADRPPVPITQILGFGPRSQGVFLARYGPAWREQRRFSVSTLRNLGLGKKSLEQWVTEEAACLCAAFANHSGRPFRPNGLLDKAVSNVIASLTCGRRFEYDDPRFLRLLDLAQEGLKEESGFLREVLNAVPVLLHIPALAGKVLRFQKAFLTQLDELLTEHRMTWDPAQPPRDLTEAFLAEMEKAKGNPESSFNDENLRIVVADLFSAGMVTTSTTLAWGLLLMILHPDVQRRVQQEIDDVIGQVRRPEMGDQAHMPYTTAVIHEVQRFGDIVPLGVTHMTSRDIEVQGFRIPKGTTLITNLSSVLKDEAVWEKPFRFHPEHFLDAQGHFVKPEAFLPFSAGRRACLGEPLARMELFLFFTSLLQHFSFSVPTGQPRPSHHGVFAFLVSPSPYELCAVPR
T1 sequence (Q16539 whole entry): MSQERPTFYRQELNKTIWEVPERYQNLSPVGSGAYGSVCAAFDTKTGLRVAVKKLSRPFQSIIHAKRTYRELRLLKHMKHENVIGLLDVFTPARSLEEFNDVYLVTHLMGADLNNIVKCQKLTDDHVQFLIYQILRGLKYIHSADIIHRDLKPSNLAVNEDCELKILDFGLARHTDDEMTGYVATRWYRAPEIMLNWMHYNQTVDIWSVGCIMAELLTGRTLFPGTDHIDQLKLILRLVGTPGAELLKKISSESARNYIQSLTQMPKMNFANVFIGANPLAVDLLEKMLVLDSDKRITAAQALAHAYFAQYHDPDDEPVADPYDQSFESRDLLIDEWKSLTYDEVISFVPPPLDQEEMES
Sequence of Cytochrome P450 3A4 (P08684 whole entry): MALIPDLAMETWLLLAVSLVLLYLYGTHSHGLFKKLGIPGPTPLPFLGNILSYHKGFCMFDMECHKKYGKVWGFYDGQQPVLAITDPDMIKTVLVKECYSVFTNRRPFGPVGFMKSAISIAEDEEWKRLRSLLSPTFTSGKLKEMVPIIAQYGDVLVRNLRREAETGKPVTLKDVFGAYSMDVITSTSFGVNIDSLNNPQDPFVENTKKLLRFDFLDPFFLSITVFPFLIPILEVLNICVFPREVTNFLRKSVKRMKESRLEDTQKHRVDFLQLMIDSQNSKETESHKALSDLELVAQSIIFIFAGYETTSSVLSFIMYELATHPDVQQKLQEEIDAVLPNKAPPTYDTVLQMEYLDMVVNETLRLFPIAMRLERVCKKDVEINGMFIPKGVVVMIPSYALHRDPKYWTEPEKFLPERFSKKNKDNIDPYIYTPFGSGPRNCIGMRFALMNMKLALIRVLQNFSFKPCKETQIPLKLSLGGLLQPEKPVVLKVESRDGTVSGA
T2 sequence (P09619 whole entry): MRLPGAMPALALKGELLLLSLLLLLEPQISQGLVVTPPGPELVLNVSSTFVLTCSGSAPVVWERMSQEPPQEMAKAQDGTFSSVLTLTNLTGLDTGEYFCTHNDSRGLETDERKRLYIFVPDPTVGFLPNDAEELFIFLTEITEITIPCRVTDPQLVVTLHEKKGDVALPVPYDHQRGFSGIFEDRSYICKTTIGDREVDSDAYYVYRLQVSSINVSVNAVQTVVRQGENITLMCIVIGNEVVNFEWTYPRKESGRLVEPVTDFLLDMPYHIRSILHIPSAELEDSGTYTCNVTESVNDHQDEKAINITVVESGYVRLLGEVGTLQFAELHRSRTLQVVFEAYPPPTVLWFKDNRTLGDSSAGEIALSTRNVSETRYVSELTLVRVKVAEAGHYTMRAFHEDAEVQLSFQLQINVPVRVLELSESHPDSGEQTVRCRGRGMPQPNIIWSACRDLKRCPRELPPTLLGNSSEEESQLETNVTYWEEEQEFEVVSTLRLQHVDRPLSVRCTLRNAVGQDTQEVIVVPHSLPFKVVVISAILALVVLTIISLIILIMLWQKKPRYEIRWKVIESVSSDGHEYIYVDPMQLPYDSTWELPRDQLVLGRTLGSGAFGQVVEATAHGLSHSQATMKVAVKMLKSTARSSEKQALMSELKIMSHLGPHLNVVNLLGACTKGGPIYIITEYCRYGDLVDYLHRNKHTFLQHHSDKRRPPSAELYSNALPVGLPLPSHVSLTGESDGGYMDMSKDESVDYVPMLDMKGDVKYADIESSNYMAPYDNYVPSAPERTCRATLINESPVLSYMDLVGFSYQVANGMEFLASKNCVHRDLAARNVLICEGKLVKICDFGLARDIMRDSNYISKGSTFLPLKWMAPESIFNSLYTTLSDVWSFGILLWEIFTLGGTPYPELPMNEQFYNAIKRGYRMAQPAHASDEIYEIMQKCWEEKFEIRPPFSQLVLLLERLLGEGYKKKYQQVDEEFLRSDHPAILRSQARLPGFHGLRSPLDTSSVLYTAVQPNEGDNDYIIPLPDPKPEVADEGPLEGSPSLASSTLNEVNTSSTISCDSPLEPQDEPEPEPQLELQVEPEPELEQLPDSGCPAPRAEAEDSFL
T5 sequence (P10721 whole entry): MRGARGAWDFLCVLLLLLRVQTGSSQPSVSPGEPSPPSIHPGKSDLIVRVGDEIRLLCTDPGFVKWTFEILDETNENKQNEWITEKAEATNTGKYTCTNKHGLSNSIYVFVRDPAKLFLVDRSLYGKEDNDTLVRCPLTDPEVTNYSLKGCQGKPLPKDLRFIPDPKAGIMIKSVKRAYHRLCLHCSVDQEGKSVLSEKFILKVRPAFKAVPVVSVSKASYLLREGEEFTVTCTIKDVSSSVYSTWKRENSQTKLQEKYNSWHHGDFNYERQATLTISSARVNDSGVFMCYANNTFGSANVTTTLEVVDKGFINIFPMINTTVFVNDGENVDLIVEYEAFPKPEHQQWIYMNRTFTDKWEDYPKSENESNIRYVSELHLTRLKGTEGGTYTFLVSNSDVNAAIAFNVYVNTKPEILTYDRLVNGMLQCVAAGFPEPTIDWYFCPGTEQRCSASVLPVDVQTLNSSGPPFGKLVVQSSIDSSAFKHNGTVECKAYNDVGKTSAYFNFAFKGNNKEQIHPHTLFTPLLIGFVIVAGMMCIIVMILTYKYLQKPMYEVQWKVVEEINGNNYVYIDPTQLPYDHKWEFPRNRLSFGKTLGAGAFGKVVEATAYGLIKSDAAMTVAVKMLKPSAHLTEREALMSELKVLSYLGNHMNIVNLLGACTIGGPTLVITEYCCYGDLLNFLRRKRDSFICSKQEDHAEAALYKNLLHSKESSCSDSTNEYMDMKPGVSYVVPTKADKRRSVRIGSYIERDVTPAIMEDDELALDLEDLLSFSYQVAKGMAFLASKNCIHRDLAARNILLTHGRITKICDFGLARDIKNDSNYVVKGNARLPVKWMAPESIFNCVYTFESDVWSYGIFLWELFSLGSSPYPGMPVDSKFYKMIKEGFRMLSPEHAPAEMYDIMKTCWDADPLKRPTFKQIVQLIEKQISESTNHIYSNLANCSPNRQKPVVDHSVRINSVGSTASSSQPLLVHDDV
T3 sequence (Q15759 whole entry): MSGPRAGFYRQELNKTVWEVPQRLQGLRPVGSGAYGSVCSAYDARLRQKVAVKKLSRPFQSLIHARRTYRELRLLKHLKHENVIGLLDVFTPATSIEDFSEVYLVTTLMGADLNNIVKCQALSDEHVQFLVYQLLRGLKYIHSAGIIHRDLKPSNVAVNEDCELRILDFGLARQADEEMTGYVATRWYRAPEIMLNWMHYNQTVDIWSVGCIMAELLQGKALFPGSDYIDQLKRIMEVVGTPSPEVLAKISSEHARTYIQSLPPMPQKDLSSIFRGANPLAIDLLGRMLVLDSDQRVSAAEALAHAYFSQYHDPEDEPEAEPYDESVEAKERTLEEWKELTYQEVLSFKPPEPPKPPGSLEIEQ
Sequence of Voltage-gated inwardly rectifying potassium channel KCNH2 (Q12809 whole entry): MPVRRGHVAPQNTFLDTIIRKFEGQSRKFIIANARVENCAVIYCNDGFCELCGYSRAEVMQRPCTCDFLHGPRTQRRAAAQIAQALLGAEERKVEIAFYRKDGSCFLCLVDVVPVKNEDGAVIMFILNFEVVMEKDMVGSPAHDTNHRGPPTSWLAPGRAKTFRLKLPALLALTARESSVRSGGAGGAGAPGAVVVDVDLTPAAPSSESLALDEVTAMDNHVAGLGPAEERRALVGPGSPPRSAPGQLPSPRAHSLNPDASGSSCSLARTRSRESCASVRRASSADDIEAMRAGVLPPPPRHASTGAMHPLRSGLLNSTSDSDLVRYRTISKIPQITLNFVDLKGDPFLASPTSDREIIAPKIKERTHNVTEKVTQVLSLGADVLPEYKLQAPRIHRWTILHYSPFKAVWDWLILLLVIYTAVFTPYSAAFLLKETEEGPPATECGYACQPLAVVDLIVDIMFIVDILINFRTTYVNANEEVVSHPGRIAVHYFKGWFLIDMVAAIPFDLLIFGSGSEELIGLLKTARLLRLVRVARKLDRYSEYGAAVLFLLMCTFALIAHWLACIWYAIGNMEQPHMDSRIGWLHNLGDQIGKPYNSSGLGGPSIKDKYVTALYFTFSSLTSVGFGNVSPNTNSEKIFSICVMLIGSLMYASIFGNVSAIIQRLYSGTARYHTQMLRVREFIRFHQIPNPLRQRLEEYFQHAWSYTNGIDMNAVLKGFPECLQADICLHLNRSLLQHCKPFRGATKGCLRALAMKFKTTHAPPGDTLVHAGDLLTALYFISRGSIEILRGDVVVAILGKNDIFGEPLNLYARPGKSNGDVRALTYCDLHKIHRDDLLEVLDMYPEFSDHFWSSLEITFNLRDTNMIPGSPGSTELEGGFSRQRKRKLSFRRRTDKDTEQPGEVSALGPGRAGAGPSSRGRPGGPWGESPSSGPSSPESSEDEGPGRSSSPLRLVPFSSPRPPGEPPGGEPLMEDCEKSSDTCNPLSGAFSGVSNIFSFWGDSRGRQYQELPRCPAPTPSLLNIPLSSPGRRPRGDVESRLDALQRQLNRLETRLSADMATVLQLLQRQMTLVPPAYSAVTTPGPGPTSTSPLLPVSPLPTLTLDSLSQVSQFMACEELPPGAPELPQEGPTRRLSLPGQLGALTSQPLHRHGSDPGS

Cc1ccc2c(NC3CC3)noc2c1-c1ccc2c(N3CCOC[C@@H]3C)nncc2c1
pKi [1]: 9.15 | pIC50 [2]: 5.25 | pIC50 [3]: 8.89 | pIC50 [4]: < 4.60 | pIC50 [5]: 9.22

Cc1ccc2c(N)noc2c1-c1ccc2c(N3CCOC[C@@H]3C)nncc2c1
pKi [1]: 9.52 | pIC50 [2]: 4.92 | pIC50 [3]: 8.28 | pIC50 [5]: 8.44

Cc1ccc2c(N)n[nH]c2c1-c1ccc2c(N3CCOC[C@@H]3C)nncc2c1
pKi [1]: 7.80 | pIC50 [3]: 6.82 | pIC50 [5]: 6.92

CC(C)Nc1noc2c(-c3ccc4c(N5CCOC[C@@H]5C)nncc4c3)c(Cl)ccc12
pKi [1]: 9.40 | pIC50 [2]: 5.35 | pIC50 [3]: 7.82 | pIC50 [5]: 8.44

CC[C@H](C)Nc1nncc2cc(-c3c(C)ccc4c(NC)noc34)ccc12
pKi [1]: 9.70 | pIC50 [2]: < 4.60 | pIC50 [3]: 8.68 | pIC50 [5]: 8.89

CCNc1noc2c(-c3ccc4c(N5CCOC[C@@H]5C)nncc4c3)c(C)ccc12
pKi [1]: 9.52 | pIC50 [2]: 5.00 | pIC50 [3]: 8.70 | pIC50 [5]: 9.40

Cc1ccc2c(NC3CC3)noc2c1-c1ccc2c(NC(C)C)nncc2c1
pKi [1]: 9.30 | pIC50 [2]: 5.25 | pIC50 [3]: 9.15 | pIC50 [4]: < 4.60 | pIC50 [5]: 9.40

CNc1noc2c(-c3ccc4c(C(C)C)nncc4c3)c(C)ccc12
pKi [1]: 8.96 | pIC50 [2]: < 4.60 | pIC50 [3]: 8.47 | pIC50 [5]: 8.96

CC(=O)N1CCN(c2nncc3cc(-c4c(C)ccc5c(NC6CC6)noc45)ccc23)[C@@H](C)C1
pKi [1]: 9.10 | pIC50 [3]: 8.85 | pIC50 [4]: < 4.60 | pIC50 [5]: 9.10

Cc1ccc2c(N)nsc2c1-c1ccc2c(N3CCOC[C@@H]3C)nncc2c1
pKi [1]: 8.70 | pIC50 [2]: 5.40 | pIC50 [3]: 7.30 | pIC50 [5]: 7.54

CNc1noc2c(-c3ccc4c(N5CCOC[C@@H]5C)nncc4c3)c(C)ccc12
inhibition [6]: < 50% | inhibition [7]: < 50% | inhibition [8]: < 50% | Tmax [9]: 1.7 h | pIC50 [10]: 6.08 | pKi [1]: 9.40 | Cmax [11]: 1040 ng/mL | half-life [12]: 2.8 h | pIC50 [2]: < 4.60 | Vd [13]: 2.4 L/kg | pKi [14]: 8.74 | pIC50 [3]: 8.48 | concentration at 24 h [15]: 0.3 nM | Activity [16]: Not Active | fraction unbound [17]: 0.08 | Stability [18]: 120 µL/min | fraction unbound [19]: 0.1 | F [20]: 67% | Cmax [21]: 7 nM | AUC [22]: 0.0224 µM·h | Stability [23]: 132 µL/min | Activity [24]: Dose-dependent effect | ED50 ([24]; 168 h): 0.05 mg/kg | pIC50 [25]: 4.89 | pIC50 [26]: 5.80 | inhibition [27]: < 50% | pIC50 [5]: 9.40

CNc1noc2c(-c3ccc4c(NC(C)C)nncc4c3)c(C)ccc12
pKi [1]: 9.30 | pIC50 [2]: < 4.60 | pIC50 [3]: 8.66 | pIC50 [5]: 9.15

CNc1noc2c(-c3ccc4c(N5CCOC[C@H]5C)nncc4c3)c(C)ccc12
pKi [1]: 9.52 | pIC50 [2]: < 4.60 | pIC50 [3]: 8.35 | pIC50 [5]: 9.00

CNc1noc2c(-c3ccc4c(N5CCOC[C@@H]5C)nncc4c3)c(Cl)ccc12
pKi [1]: 9.70 | pIC50 [2]: 5.22 | pIC50 [3]: 8.48 | pIC50 [5]: 8.89

CC(=O)Nc1noc2c(-c3ccc4c(N5CCOC[C@@H]5C)nncc4c3)c(C)ccc12
pKi [1]: 9.22 | pIC50 [2]: < 4.60 | pIC50 [3]: 8.70 | pIC50 [5]: 9.15

CNc1noc2c(-c3ccc4c(OC(C)C)nncc4c3)c(C)ccc12
pKi [1]: 9.40 | pIC50 [2]: < 4.60 | pIC50 [3]: 8.15 | pIC50 [5]: 9.15

Cc1ccccc1-c1nncc2cc(-c3c(C)ccc4c(NC5CC5)noc34)ccc12
pKi [1]: 9.40 | pIC50 [2]: 5.74 | pIC50 [3]: 8.48 | pIC50 [4]: < 4.60 | pIC50 [5]: 9.40
